# In PubChem BioAssay:
# Calls of active or inactive are those of the source.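 How the source made its calls, unless noted: active means NADPH fluorescence slope more negative than the mean of all samples by about 3 SD, 99.7% confidence; inactive means the rest.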
# What was measured:
# [1] = inhibitors of TNFa-induced NFkB p65 translocation, primary screen, imaging, HUVEC, MLSMR starter and 10KST1 sets (AID 438;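 active means inhibition above 20% together with a positive visual image hit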;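 further: compound added about 3h40 before a 20 min TNFalpha stimulation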;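 on inhibition: signal is the nuclear over cytoplasmic p65 intensity ratio per well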); conditions: HUVEC TNFa-induced p65 nuclear translocation; cell count: measured here: nuclei count (cytotoxicity indicator), at 2.08 µM; inhibition: at 2 µM, stronger effect = higher value, 0% TNFa-plus-vehicle, 100% no-TNFa wells
# [2] = endothelial E-selectin expression blockers – imaging, HUVEC, immunofluorescence, MLSMR starter and 10KST1 sets, primary screen (AID 487;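 active means visually confirmed hit in the image check and inhibition above 20%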;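 on inhibition: signal is fraction of cell area covered by stained E-selectin grains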;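 on nuclei count: 100% = median nuclei count of all wells on the same plate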); conditions: HUVEC TNFalpha-induced E-selectin immunofluorescence imaging, at 2 µM; inhibition: stronger effect = higher value; nuclei count: measured here: cell number, toxicity
# [3] = Primary imaging screen for DUSP6 inhibitors that restore phospho-Erk in transfected HeLa cells, chemical complementation (AID 609;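 active means compounds giving at least 50% inhibition in the cell-based MKP-3 phosphatase rescue imaging test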;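 on inhibition: phospho-Erk level distribution per well compared with pooled transfected vehicle control wells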); conditions: HeLa MKP-3 transfected, phospho-Erk imaging KS statistic, at 10 µM, cells stimulated with TPA for 15 min
# [4] = biological target: Dual specificity protein phosphatase 6 (Homo sapiens) (UniProt Q16828); assay: as above; conditions: HeLa MKP-3 transfected, phospho-Erk imaging KS statistic; at 10 µM; stronger effect = higher value; cells stimulated with TPA for 15 min
# [5] = biological target: Voltage-gated potassium channel subunit beta-2 (Rattus norvegicus) (UniProt P62483); assay: inhibitors of rat Kvbeta2 reductase activity – biochemical, NADPH fluorescence, primary screen (AID 622;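 active means fluorescence slope higher than the sample average by over 3 SD, cut at about -0.22 in these data, passing the limit was not always enough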;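 further: slope of raw intensity against log time taken from 70 to 1610 s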); conditions: recombinant KvBeta, 4-cyanobenzaldehyde reduction, at 10 µM, stronger effect = higher value
# [6] = biological target: Voltage-gated potassium channel subunit beta-2 (Rattus norvegicus) (UniProt P62483); assay: enhancers of rat Kvbeta2 NADPH turnover – biochemical, NADPH fluorescence, primary screen (AID 623); conditions: Recombinant KvBeta, NADPH fluorescence decrease slope, 10 min; at 10 µM; stronger effect = lower value;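 further: fluorescence intensity change per second fitted from 20 to 320 s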
# [7] = biological target: Alpha-2C adrenergic receptor (Homo sapiens) (UniProt P18825); assay: compounds altering alpha2C-coupled GIRK flux – cell-based, HEK293 alpha2C/GIRK1/2, thallium flux, primary screen (AID 624;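 active means fluorescence slope after compound addition differing from the mean of all screened samples at 99.7% confidence, in either direction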;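 further: slope of fluorescence ratio to pre-addition baseline per second over 15 to 24 s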); conditions: thallium flux BTC fluorescence, at 10 µM, actives lie on both sides
# [8] = inhibitors of larval lipid processing in zebrafish, primary screen, whole organism, PED6 fluorescence, gall bladder and intestine (AID 686;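 active means a full or partial loss of lipid-probe fluorescence in the fish gall bladder, intestine or both, judged by eye; inactive means no fluorescence loss, or compound toxic to the fish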;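 further: larvae 5 to 7 days old with five fish per well; signal comes from phospholipase A2 cleavage of quenched PED6 carried via bile; overnight exposure to compound and PED6 before scoring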); conditions: Zebrafish larvae PED6 lipid processing, fluorescence scoring; screened at 20 µM (by protocol)
# In short: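 Test system – live zebrafish larvae aged 5-7 days, whole organism · Buffer or medium – E3 fish medium · Reagent – quenched phospholipase substrate PED6, 100 nM final, ingested by larvae · Doses – 20 µM single dose · Incubation – overnight compound and PED6 incubation · Technique – visual fluorescence microscopy scoring of gall bladder, gut · Read-out basis – visual per-well fluorescence inhibition score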
# [9] = loss of swimming-algae plug formation – whole organism, Chlamydomonas reinhardtii, WT vs cilia-less mutant, absorbance, 96-well, primary screen (AID 463189;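 active means inhibition at or above 50% relative to wild type and mutant plate controls; inactive means inhibition below 50%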;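 further: 0% = wild type cc124 cells in DMSO and 100% = ciliumless bld1 mutant cells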); conditions: Chlamydomonas reinhardtii gravitaxis, OD600 absorbance, 2 days; at 10 µM; stronger effect = higher value
# [10] = measured here: cell density z-score
# [11] = measured here: nuclear c-Myc green intensity z-score
# [12] = measured here: nuclear pErk red intensity z-score, stronger effect = higher value
# Chain of Dual specificity protein phosphatase 6 (Homo sapiens) (Q16828 whole entry, looked up): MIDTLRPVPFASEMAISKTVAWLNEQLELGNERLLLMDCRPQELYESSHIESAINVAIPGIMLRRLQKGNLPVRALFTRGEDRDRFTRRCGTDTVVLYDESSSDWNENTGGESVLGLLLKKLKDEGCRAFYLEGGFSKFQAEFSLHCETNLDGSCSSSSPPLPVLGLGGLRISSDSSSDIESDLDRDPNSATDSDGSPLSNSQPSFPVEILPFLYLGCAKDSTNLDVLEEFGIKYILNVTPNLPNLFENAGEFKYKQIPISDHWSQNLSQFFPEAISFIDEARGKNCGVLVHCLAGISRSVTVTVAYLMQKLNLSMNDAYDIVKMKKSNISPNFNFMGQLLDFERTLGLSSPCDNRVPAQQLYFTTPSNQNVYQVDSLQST
# Chain of Voltage-gated potassium channel subunit beta-2 (Rattus norvegicus) (P62483 whole entry, looked up): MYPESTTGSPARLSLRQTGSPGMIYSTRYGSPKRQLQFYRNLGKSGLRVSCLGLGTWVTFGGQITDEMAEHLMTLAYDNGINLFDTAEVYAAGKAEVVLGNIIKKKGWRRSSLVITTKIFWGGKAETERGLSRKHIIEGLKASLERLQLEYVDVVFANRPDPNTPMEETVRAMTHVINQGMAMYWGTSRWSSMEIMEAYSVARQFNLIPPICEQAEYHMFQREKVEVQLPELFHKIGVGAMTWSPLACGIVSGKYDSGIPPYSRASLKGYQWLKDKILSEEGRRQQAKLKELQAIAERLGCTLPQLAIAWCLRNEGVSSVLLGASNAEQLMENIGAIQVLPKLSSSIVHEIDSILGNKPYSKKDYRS
# Chain of Alpha-2C adrenergic receptor (Homo sapiens) (P18825 whole entry, looked up): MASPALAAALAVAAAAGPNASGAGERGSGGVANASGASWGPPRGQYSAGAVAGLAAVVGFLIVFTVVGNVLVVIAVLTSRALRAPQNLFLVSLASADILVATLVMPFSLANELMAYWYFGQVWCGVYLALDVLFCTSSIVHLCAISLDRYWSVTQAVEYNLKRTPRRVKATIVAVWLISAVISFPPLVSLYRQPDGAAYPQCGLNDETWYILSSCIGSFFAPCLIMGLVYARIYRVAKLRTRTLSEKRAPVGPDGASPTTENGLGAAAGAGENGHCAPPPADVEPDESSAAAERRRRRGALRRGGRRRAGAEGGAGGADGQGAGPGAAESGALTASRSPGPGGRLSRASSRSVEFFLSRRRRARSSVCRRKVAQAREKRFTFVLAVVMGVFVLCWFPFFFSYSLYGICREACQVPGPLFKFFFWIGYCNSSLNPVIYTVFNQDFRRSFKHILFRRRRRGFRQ
Compound,cell count [1],inhibition [1],inhibition [2],nuclei count [2] [%],"z-score [3, 10]","z-score [3, 11]","z-score [3, 12]",inhibition [4],fluorescence slope [5],NADPH fluorescence slope [6],slope [7],outcome [8],inhibition [9]
CC(=O)Nn1cnc2c(c1=O)C1(CCCC1)Cc1ccccc1-2,520,-1.9% (inactive),29.6% (inactive),113,-0.985,1.83,1.16,-2.69% (inactive),-0.382 (inactive),-2e-06 (inactive),0.0042 (inactive),inactive,43% (inactive)
COc1ccc(Cn2c(=O)c3c(nc(NCCO)n3C)n(C)c2=O)cc1,336,-3.5% (inactive),-129% (inactive),131,-0.216,1.13,0.242,-0.624% (inactive),-0.369 (inactive),3.5e-05 (inactive),0.00827 (inactive),inactive,-14.7% (inactive)
COc1cccc(OC)c1-c1nn2c(-c3ccco3)nnc2s1,630,-5.2% (inactive),-86.6% (inactive),172,0.253,0.886,-0.677,10.1% (inactive),-0.431 (inactive),-0.000166 (inactive),0.00439 (inactive),inactive,5.78% (inactive)
c1csc(-c2nn3c(C4CCCCC4)nnc3s2)c1,623,-8.5% (inactive),-52.2% (inactive),155,-1.83,-0.584,2.62,-15% (inactive),-0.426 (inactive),-0.00015 (inactive),0.00407 (inactive),inactive,13.7% (inactive)
CCc1nc(SCc2cccnc2)c(C#N)cc1C,594,-3.5% (inactive),-81.5% (inactive),176,0.241,-0.223,-1.08,2.46% (inactive),-0.341 (inactive),8.2e-06 (inactive),0.00538 (inactive),inactive,50.3% (active)
Cn1c(SCC(=O)N2CCOCC2)nnc1-c1ccc(Cl)cc1Cl,359,-9.4% (inactive),-17.3% (inactive),101,0.947,-0.186,-0.938,1.75% (inactive),-0.453 (inactive),1.1e-05 (inactive),0.00668 (inactive),inactive,-14.7% (inactive)
CCCCOc1ccc(C)cc1CN(CCO)CCO,552,-8% (inactive),-87% (inactive),111,-1.69,-0.122,-1.5,1.9e-07% (inactive),-0.506 (inactive),-1.2e-05 (inactive),0.0065 (inactive),inactive,-2.14% (inactive)
COc1cccc(OC)c1-c1nn2c(-c3ccccc3Cl)nnc2s1,611,-4.2% (inactive),-50.2% (inactive),159,1.55,-0.0979,-0.298,-6.06% (inactive),-0.444 (inactive),-0.000105 (inactive),0.00355 (inactive),inactive,101% (active)
COC(=O)c1ccc(=O)n(Cc2ccco2)c1,300,-2.7% (inactive),-70.6% (inactive),107,-1.23,1.62,-0.83,-6.48% (inactive),-0.404 (inactive),-1.8e-06 (inactive),0.00511 (inactive),inactive,-14.2% (inactive)
COc1ccc2c(c1)nc(N)n2Cc1ccccc1,570,-4.4% (inactive),15% (inactive),168,2.35,-1.31,1.13,15.8% (inactive),-0.388 (inactive),-2.5e-05 (inactive),0.004 (inactive),inactive,12.8% (inactive)
COCc1cc(=O)[nH]c(Nc2nc3ccc(C)cc3o2)n1,568,-19% (inactive),-52.2% (inactive),156,0.289,0.499,-0.0408,-3.97% (inactive),-0.463 (inactive),-4.8e-05 (inactive),0.00626 (inactive),inactive,2.95% (inactive)
CCCOc1ccc(Cn2c(O)cc(=O)[nH]c2=O)cc1,568,0% (inactive),-90.4% (inactive),188,-0.648,-0.788,0.279,-8.95% (inactive),-0.372 (inactive),-3.5e-05 (inactive),0.00508 (inactive),inactive,-1.95% (inactive)
CCOc1cccc(-c2nnc3sc(-c4cc(OC)c(OC)c(OC)c4)nn23)c1,647,-9.1% (inactive),-15.9% (inactive),171,1.15,0.91,-0.181,-15% (inactive),-0.39 (inactive),-0.000117 (inactive),0.00923 (inactive),inactive,6.41% (inactive)
